Source: PubChem
This is a sample that favours compounds with a hit; in the whole collection about 4.5% have one here.
TAAR1 agonist – agonists of human TAAR1. Q96RJ0. CHO RD-HGA16 TAAR1, Fluo-8 calcium fluorescence; vehicle wells 0%, saturating PEA agonist 100%. activation, % at 3 µM. 360,000 compounds, 0.99% hits. AID 624467;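 active = activation above the mean activation of all test compounds in the run plus 3 SD, cut at about 38% in these data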
Target sequence (Q96RJ0 whole entry, looked up): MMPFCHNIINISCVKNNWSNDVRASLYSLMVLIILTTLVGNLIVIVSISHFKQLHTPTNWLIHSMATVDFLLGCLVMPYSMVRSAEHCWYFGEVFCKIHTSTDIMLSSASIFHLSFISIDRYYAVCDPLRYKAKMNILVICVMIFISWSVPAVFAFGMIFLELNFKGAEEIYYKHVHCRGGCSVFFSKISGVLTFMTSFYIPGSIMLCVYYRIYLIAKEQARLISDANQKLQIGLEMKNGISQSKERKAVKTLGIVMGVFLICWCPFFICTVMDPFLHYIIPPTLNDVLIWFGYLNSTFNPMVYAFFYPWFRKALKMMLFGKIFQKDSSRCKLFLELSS
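Test system: RD-HGA16 (CHO) cells co-expressing Gα16 and hTAAR1 / Benchmarks: DMSO vehicle as 0%, PEA at EC100 as 100% / Repeats: no replicates (n 1) / Measure: % activation from peak over basal fluorescence ratio, DMSO-to-PEA scaled / Timing: 17-24 h plating, Fluo-8 75 min 37 °C, 30 min RT / Technique: kinetic Fluo-8 calcium fluorescence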
CHO parental Ca – counter-screen: ATP calcium response change in parental CHO cells | inhibition, % at 5.6 µM | 330,000 compounds, 0.63% hits | parental CHO-K1, ATP-induced calcium, Fluo-8 fluorescence | AID 463079;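 active = inhibition above that plate's mean sample inhibition plus 3 SD, cut at about 26% in these data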;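 also: 0% = ATP-challenged DMSO wells and 100% = DMSO wells without ATP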
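Material: Parental CHO cells | Reagent: ATP | Compound dosing: Single nominal dose of 5.6 µM per compound | Detection: Intracellular calcium via Fluo-8 no-wash fluorescent dye | Read-out: % inhibition of ATP-induced calcium mobilization | Benchmarks: Low control ATP plus DMSO, high control DMSO only | Replicates: Singlicate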
TAAR1 antagonist – human TAAR1 antagonism; Q96RJ0; AID 624466; inhibition, % at 3 µM; 360,000 compounds, 1.5% hits; CHO RD-HGA16 TAAR1, Fluo-8 calcium fluorescence, antagonist;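 active = inhibition above a per-plate cutoff, the mean inhibition of test compounds on that plate plus 3 SD, cut at about 49% in these data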;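 also: 0% = DMSO plus EC80 beta-PEA response and 100% = DMSO alone without agonist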
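Test system: hTAAR1-expressing CHO RD-HGA16 cells, Gα16-coupled; Probe or stimulus: EC80 β-phenethylamine stimulus; Compound dosing: single nominal final test compound concentration of 3 µM; Timing: 140 s kinetic read after compound, 140 s after agonist; Signal: Fluo-8 calcium-sensitive fluorescence; Measure: % inhibition of agonist calcium response; Controls: DMSO and EC80 PEA controls.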
GPR7 antagonist – human neuropeptides B/W receptor 1 antagonism; P48145; GPR7-expressing cells, fluorescence antagonist assay; inhibition, % at 4.4 µM; 290,000 compounds, 1.1% hits; AID 1861; in the data active = inhibition above about 16%, passing the limit was not always enough;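 also: cells stimulated with the agonist NPW; 0% = agonist with vehicle and 100% = vehicle without agonist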
Target sequence (P48145 whole entry, looked up): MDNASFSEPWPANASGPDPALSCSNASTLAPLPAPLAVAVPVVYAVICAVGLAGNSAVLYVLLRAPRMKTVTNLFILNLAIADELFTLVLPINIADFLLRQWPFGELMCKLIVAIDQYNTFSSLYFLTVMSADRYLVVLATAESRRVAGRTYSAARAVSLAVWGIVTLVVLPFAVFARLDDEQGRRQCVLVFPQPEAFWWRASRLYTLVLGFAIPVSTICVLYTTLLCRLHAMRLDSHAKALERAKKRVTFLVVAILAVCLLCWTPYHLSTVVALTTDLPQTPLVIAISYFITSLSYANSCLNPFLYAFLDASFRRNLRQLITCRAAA
OX1R antag-1 – antagonists of human orexin 1 receptor; O43613; CHO/OX1R cells, Fluo-8 calcium fluorescence, orexin A; inhibition, % at 5 µM; 330,000 compounds, 0.43% hits;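 active = inhibition above its plate's threshold, mean inhibition of all tested compounds on the plate plus 3 SD, cut at about 37% in these data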;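 also: 0% = orexin A challenge wells and 100% = SB-334867-A antagonist wells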
OX1R antag-2 – antagonists of human orexin 1 receptor (OX1R). inhibition, % at 6.6 µM. 330,000 compounds, 1.8% hits. AID 485270. OX1R-expressing cells, FRET antagonist read-out. O43613; in the data active = inhibition mostly above about 38%, no sharp cut-off; inactive = mostly below about 40%;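 also: 0% = agonist challenge alone and 100% = reference antagonist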
OX1R HTRF conf – confirmation of human orexin 1 receptor antagonists, HTRF format | shares compounds with OX1R antag-2 | OX1R-expressing cells, HTRF antagonist assay | inhibition, % at 6.6 µM | 1,800 compounds, 49% hits | AID 492964; in the data active = inhibition above about 55%;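 also: CHO cells expressing OX1R stimulated with orexin A at about EC80; 0% = agonist challenge alone and 100% = reference antagonist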
CHO-K1 HTRF cnt – counter-screen for OX1R antagonists: effect in parental CHO-K1 cells | 1,800 compounds, 48% hits | AID 493232 | shares compounds with OX1R antag-2 | inhibition, % at 6.6 µM | HTRF counterscreen; in the data active = inhibition above about 17%;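 also: 0% = agonist challenge with vehicle and 100% = vehicle alone without agonist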
* marks the source's active call; other numbers are inactive results; . = not tested or not shown.

SMILES	TAAR1 agonist	CHO parental Ca	TAAR1 antagonist	GPR7 antagonist	OX1R antag-1	OX1R antag-2	OX1R HTRF conf	CHO-K1 HTRF cnt
Cc1cccc2nc(-c3cccc(NC(=O)c4ccc(Cl)cc4)c3)cn12	-1	-27	-6	-7	-18	84*	79*	24*
Cn1c(O)c(N=NC(=O)CNC(=O)c2ccco2)c2ccccc21	5	-13	15	-3	-5	79*	39	48*
Cc1ccccc1CNC(=O)c1ccccc1NS(C)(=O)=O	2	-12	3	2	0	105*	26	0
CNC(=O)COC(=O)CNC(=O)c1cc(Cl)cc([N+](=O)[O-])c1	12	2	0	-12	3	89*	38	49*
O=C(NC1CCCCC1)C1CC(=O)N(c2cccc([N+](=O)[O-])c2)C1 (stereo not drawn)	6	10	-5	-10	1	88*	35	7
Cc1ccc(OC(=O)N(C)C[C@H]2OCc3cn(nn3)CCCC(=O)N([C@@H](C)CO)C[C@@H]2C)cc1	1	.	2	.	.	.	.	.
CC(Sc1nnc(COc2ccc(Cl)cc2)o1)C(=O)Nc1ccc(N2CCOCC2)cc1 (stereo not drawn)	1	.	1	.	.	.	.	.
CCCCOc1ccc(OCCSc2nc3ccccc3n2CC(=O)O)cc1	-2	-9	1	27	8	16	.	.
Cc1nn(-c2ccccc2)c(N)c1Sc1cccc([N+](=O)[O-])c1	1	-10	16	5	-15	20	.	.
CCCc1cc(=O)oc2c(C)c(OCC(=O)NC3CCN(Cc4ccccc4)CC3)ccc12	1	-25	-8	-5	-9	27	.	.
OCC1C2c3ccccc3C(c3ccccc32)C1CO (stereo not drawn)	22	-7	-8	-9	-7	5	.	.
Cc1cccc(NC(=O)Nc2cccc(C#N)c2)n1	-1	-13	8	-2	-21	91*	54	5
Cc1cnc(CNC(=O)C2CCC(=O)N(CCc3cccc(F)c3)C2)[nH]1 (stereo not drawn)	4	-11	-1	-1	-9	0	.	.
C[C@H]1CN(S(=O)(=O)C(C)(C)C)[C@@H](CCO)/C1=C\CCO	2	.	-11	.	.	.	.	.
COc1ccc(-c2nc(NC(=O)c3ccco3)sc2C)cc1	7	.	19	.	.	.	.	.
C=CCOn1c(=O)c(-c2ccc(OC)cc2)[n+]([O-])c2ccccc21	0	-1	4	-4	-2	98*	33	48*
COC(=O)[C@]12C[C@H](CC(=O)NCc3ccc(C)o3)C(=O)N(Cc3ccc4c(c3)OCO4)C1=C[C@H](COCc1ccccc1)O[C@@H]2C	-1	.	-22	.	.	.	.	.
C[C@H]1[C@@H](c2ccccc2)Oc2c(Cl)cccc2S(=O)(=O)N1C	0	.	13	.	.	.	.	.
Nc1c([N+](=O)[O-])cnnc1-c1ccccc1	1	-8	-13	-10	2	80*	93*	101*
COCCn1c(N)c(C#N)c2nc3ccccc3nc21	3	-7	2	-10	1	27	.	.
CCOC(=O)c1c(C)[nH]c(C(=O)COC(=O)CN2C(=O)C3CCCCC3C2=O)c1C (stereo not drawn)	12	-12	8	7	-27	18	.	.
CCC(Oc1ccccc1)C(=O)Nc1ncc([N+](=O)[O-])s1 (stereo not drawn)	15	9	-19	-12	3	79*	29	15
COc1ccc(OC)c(CCNC(=O)c2ccc3c(c2)N(Cc2ccc(F)cc2)CCS3)c1	.	-17	.	21	27	29	.	.
CSc1ccc(CN2CCC(Oc3ccc(C(=O)N4CCCC4)cc3)CC2)cc1	10	-15	-30	-5	-9	13	.	.
O=C(NCCN1CCOCC1)c1cc([N+](=O)[O-])ccc1Cl	0	-5	3	-13	-13	23	.	.
SMILES	TAAR1 agonist	CHO parental Ca	TAAR1 antagonist	GPR7 antagonist	OX1R antag-1	OX1R antag-2	OX1R HTRF conf	CHO-K1 HTRF cnt
CN(C1CCS(=O)(=O)C1)S(=O)(=O)c1cccc2nsnc12 (stereo not drawn)	10	-12	-1	8	-18	90*	49	41*
COC(=O)c1ccccc1NC(=O)c1cc[n+](C)cc1	1	1	-10	.	-5	83*	33	49*
CCOC(=O)N/N=C\c1ccc([N+](=O)[O-])o1	0	11	-18	3	13	78*	50	79*
CSc1nc2n(n1)C(c1cccs1)C1=C(CCCC1=O)N2 (stereo not drawn)	2	-12	-13	-21	-11	106*	16	3
CC/C(C)=N\N=C\c1c(O)n(CC)c2cc(C3=NNC(=O)CC3)ccc12	.	-13	.	-17	-7	88*	21	14
O=C(Cn1ccc(=O)[nH]c1=O)Nc1ccc(O)c([N+](=O)[O-])c1	-2	.	-19	.	.	.	.	.
COc1cccc(C(=O)Nc2cccc(-c3nnc(-c4ccco4)o3)c2)c1	17	-22	43	-14	-25	104*	35	5
CCOC(=O)c1nn(-c2ccccc2)c(C#N)c1N	6	-4	9	-13	-11	17	.	.
O=C(c1ccccc1NS(=O)(=O)c1cccc([N+](=O)[O-])c1)N1CCCC1	0	-11	-5	-15	0	78*	20	7
CC(C)(C)S(=O)(=O)N1C[C@@H]2C(=C(CCO)C[C@@H]3C(=O)N(c4ccccc4)C(=O)[C@@H]32)[C@H]1CCO	6	.	7	.	.	.	.	.
Cc1cc(N=NC(=O)c2ccccc2O)c2ccccc2c1O	10	-8	15	-7	-18	120*	94*	48*
O=C(NCCN1CCOCC1)c1ccc([N+](=O)[O-])cc1[N+](=O)[O-]	7	-10	11	0	-13	179*	73*	81*
COC(=O)c1nc(C(=O)OC)c(C(=O)OC)nc1C(=O)OC	6	-12	1	-10	-10	102*	49	22*
Cc1cc(C(=O)COC(=O)c2ccc(O)cc2O)c(C)n1-c1ccc(OC(F)F)cc1	0	.	46	.	.	.	.	.
COc1ccc(CCC2(C)OCC(CCCCO)O2)cc1 (stereo not drawn)	3	.	-8	.	.	.	.	.
O=C(Nc1ccc2oc(-c3ccccc3)nc2c1)C1CCCO1 (stereo not drawn)	2	-10	9	-5	12	98*	46	11
O=C1CSC(=S)N1/N=C/c1ccc(O)c(O)c1O	.	-3	.	-9	-2	84*	16	-4
COc1ccc(CCn2c(=N)c(C(=O)N3CCN(C)CC3)cc3c(=O)n4ccccc4nc32)cc1	8	-21	13	-11	-27	105*	38	51*
